We go through 16 compounds from ChEMBL document CHEMBL1125833, “Anxiolytic properties of certain annelated [1,2,4]triazolo[1,5-c]pyrimidin-5(6H)-ones” (J Med Chem, 1991).

The target of assay [1] is GABA-A receptor; anion channel. The assay is described as follows: Displacement of [3H]flunitrazepam (FNZ) from GABA-A benzodiazepine receptor in rat forebrain. On the technique in general: In a radioligand displacement assay an active substance lowers the binding of a labelled ligand.
The target of assay [2] is GABA-A receptor; anion channel (Rattus norvegicus) (UniProt O09028+P15431+P18506+P18508+P19969+P20236+P23574+P23576+P28471+P28473+P30191+P62813+P63079+P63138+Q91ZM7+Q9ES14). As to the kind of experiment: GABA ratio measured by the IC50 in the absence of GABA compared to the IC50 in the presence of GABA in rats. Put shortly: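 Modified [3H]flunitrazepam binding in rat forebrain, with IC50 measured with and without GABA. Ratio = IC50 without GABA divided by IC50 with GABA.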

The species named for assay [3] is Rattus norvegicus. As to the kind of experiment: Anxiolytic response measured by antagonism of pentylenetetrazole discriminative stimuli in rats. Type of assay: functional. A digest of the protocol:
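Rats trained to discriminate a subconvulsant dose of pentylenetetrazole (PTZ) from vehicle. Test compound given 30 min before the PTZ dose. Antagonism of the PTZ stimulus is scored as the anxiolytic response. ED50 values by probit analysis, with 95% confidence limits.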

Assay [4] concerns Rattus norvegicus. The assay is described as follows: Compound tested for its effect on Nonconflict (VI) operant responding of rats at a dose of 30.0 mg/Kg administered perorally. Type of assay: functional. Put shortly:
(§1)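 Cook-Davidson conflict procedure in rats given oral doses. Rats lever-press for milk reward with shock (conflict, FR) and without shock (nonconflict, VI). Value is % change in response rate, with significance set at P < 0.05. The minimally effective oral dose is taken as the dose raising conflict responding or lowering VI responding.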

Assay [5] has as its system Rattus norvegicus. The assay is described as follows: Compound tested for its effect on conflict (FR) operant responding of rats at a dose of 30.0 mg/Kg administered perorally. Type of assay: functional. A digest of the protocol:
as §1

In assay [6] the test system is Rattus norvegicus. As to the kind of experiment: Compound tested for its effect on Nonconflict (VI) operant responding of rats at a dose of 10.0 mg/Kg administered perorally. Type of assay: functional. A digest of the protocol: as §1
For assay [7], the system named is Rattus norvegicus. The assay is described as follows: Minimal effective oral dose to cause VI response decrement in rats. Type of assay: functional. A digest of the protocol: as §1
Assay [8] concerns Rattus norvegicus. The assay is described as follows: Compound tested for its effect on Nonconflict(VI) operant responding of rats at a dose of 1.0 mg/kg administered perorally. Type of assay: functional. To be noted: route oral. A digest of the protocol: as §1
In assay [9] the test system is Rattus norvegicus. The assay is described as follows: Compound tested for its effect on Nonconflict(VI) operant responding of rats at a dose of 10.0 mg/kg administered perorally. To be noted: route oral. Type of assay: functional. A digest of the protocol: as §1
For assay [10], the system named is Rattus norvegicus. The assay is described as follows: Compound tested for its effect on Nonconflict(VI) operant responding of rats at a dose of 3.0 mg/kg administered perorally. Type of assay: functional. The following applies: route oral. Put shortly: as §1
Assay [11] relates to Rattus norvegicus. The assay is described as follows: Compound tested for its effect on Nonconflict(VI) operant responding of rats at a dose of 30.0 mg/kg administered perorally. Type of assay: functional. To be noted: route oral. Put shortly:
as §1

The test system of assay [12] is Rattus norvegicus. As to the kind of experiment: Compound tested for its effect on conflict(FR) operant responding of rats at a dose of 1.0 mg/kg administered perorally. Type of assay: functional. The following applies: route oral. A digest of the protocol:
as §1

Assay [13] relates to Rattus norvegicus. The assay is described as follows: Compound tested for its effect on conflict(FR) operant responding of rats at a dose of 10.0 mg/kg administered perorally. Type of assay: functional. To be noted: route oral. A digest of the protocol: as §1
In assay [14] the test system is Rattus norvegicus. The assay is described as follows: Compound tested for its effect on conflict(FR) operant responding of rats at a dose of 3.0 mg/kg administered perorally. Type of assay: functional. The following applies: route oral. Put shortly: as §1
The subject of assay [15] is Rattus norvegicus. As to the kind of experiment: Compound tested for its effect on conflict(FR) operant responding of rats at a dose of 30.0 mg/kg administered perorally. To be noted: route oral. Type of assay: functional. A digest of the protocol:
as §1

Assay [16] concerns Rattus norvegicus. As to the kind of experiment: Minimal effective oral dose to cause increase in conflict response in rats after po administration. Type of assay: functional. A digest of the protocol:
as §1

SMILES strings stand for the structures. “And” between values parts separate entries of the source, which are not always exact repeats. Equal values may be shown once. A value given as a limit tells only on which side of the number the result lay.

`NC(=O)N1CCc2nc(O)n3nc(-c4ccccc4F)nc3c2C1` had an IC50 in [1] of 67 nM. Also, in assay [2], the GABA ratio was 0.74.
Take `Oc1nc2c(c3nc(-c4ccccc4F)nn13)CN(CCc1ccccc1)CC2`: the IC50 in [1] is 28 nM.
`Oc1nc2c(c3nc(-c4ccccn4)nn13)CN(Cc1ccccc1)CC2`: in [1], the IC50 was 20.6 nM. Further, in [3], the 50% effect level (ED50) was put at a dose of 26 mg/kg. Further, the GABA ratio in assay [2] was 1.6.
Compound `Oc1nc2ccc(Cl)cc2c2nc(-c3ccccc3F)nn12` gave an IC50 in assay [1] of 0.5 nM. In assay [2], the GABA ratio was found to be 0.79.
The corresponding values for `CCOC(=O)N1CCc2nc(O)n3nc(-c4ccccc4F)nc3c2C1` are 12.1 nM and 1.1.
Turning to `Oc1nc2c(c3nc(-c4ccc(Cl)cc4)nn13)CN(Cc1ccccc1)CC2`, the IC50 in assay [1] came out at 22.4 nM. Further, the “Change in response rate” value is -45% in assay [4]; 104% and 188% in [5]; 4% in assay [6]. In assay [3], this compound had an ED50 of 6.43 mg/kg. Further, the MED in [7] is 30 mg/kg. Besides, the GABA ratio in [2] came out at 2.45.
`Oc1nc2c(c3nc(-c4ccccc4F)nn13)CCC2` gave an IC50 in [1] of 4.7 nM.
`Oc1nc2c(c3nc(-c4ccccc4F)nn13)CN(Cc1ccncc1)CC2` showed a half-inhibitory concentration (IC50) in [1] of 1.89 nM. Besides, the GABA ratio in assay [2] was 1.14.
Compound `Oc1nc2c(c3nc(-c4cccc(F)c4)nn13)CN(Cc1ccccc1)CC2` displayed a concentration for half-maximal inhibition (IC50) in assay [1] of 2.4 nM. Further, in assay [2], the GABA ratio came to 1.6.
The compound `CCN1CCc2nc(O)n3nc(-c4ccccc4F)nc3c2C1` came in with an IC50 in assay [1] of 150 nM.
Turning to `O=C(c1ccccc1)N1CCc2nc(O)n3nc(-c4ccccc4F)nc3c2C1`, the IC50 in assay [1] worked out at 50 nM.
The same measure, in the same setting: for `CC1c2nc(O)n3nc(-c4ccccc4F)nc3c2CN1Cc1ccccc1` (stereo not given) the value was over 1000 nM.
`Oc1nc2c(c3nc(-c4ccccc4F)nn13)CN(Cc1ccccc1)CC2` had an IC50 in assay [1] of 0.44 nM. In addition, the “Change in response rate” value in assay [8] is given as 0%; in assay [9], -44%; in [10], -13%; in assay [11] it was -52%; in assay [12], 19%; in [13] it was 206%. In addition, the results for the “Change in response rate” value in [14] and in assay [15] were 173% and 282%, respectively. In assay [3], this compound showed an ED50 of 0.66 mg/kg. In addition, the figures for the MED in assay [7] and in assay [16] were 30 mg/kg and 10 mg/kg, respectively. Further, the GABA ratio in assay [2] was found to be 1.06.
For `Oc1nc2c(c3nc(-c4ccc(F)cc4)nn13)CN(Cc1ccccc1)CC2`, the IC50 in assay [1] stood at 5.35 nM. The “Change in response rate” value in assay [9] is listed as -17%; in assay [11] it was -38%; in assay [13] it was 30%; in assay [15] it was 372%. In assay [3], this compound gave an ED50 of 2.55 mg/kg. Moreover, the MED in assay [7] and in assay [16] was 30 mg/kg each time. The GABA ratio in assay [2] came out at 1.7.
In assay [1], `CC(C)N1CCc2nc(O)n3nc(-c4ccccc4F)nc3c2C1` had an IC50 of 105 nM.
On to `O=S(=O)(c1cccnc1)N1CCc2nc(O)n3nc(-c4ccccc4F)nc3c2C1`, for which, in assay [1], the IC50 came out at 5.34 nM. Besides, the GABA ratio in [2] was 1.3.

As usually defined, the IC50 is the point on the concentration scale where inhibition reaches its midpoint. High values mean a need for much substance, low ones inhibition by little substance. As usually defined, the ED50 is the dose that gives a 50% effect, or the effect in half of the subjects.
